Experimental data as given in ChEMBL document CHEMBL3627671, “Novel derivatives of nitro-substituted salicylic acids: Synthesis, antimicrobial activity and cytotoxicity” (Bioorg Med Chem, 2015).
≈ marks a conversion by molar mass, not a printed value.

Assays:
Assay type in all cases: functional
[1] = system: Trichophyton mentagrophytes; assay: Antifungal activity against Trichophyton mentagrophytes 445 after 48 hrs by microdilution broth method; conditions: Trichophyton mentagrophytes, 445, 48 h
Klebsiella pneumoniae [2] = assay: Antibacterial activity against Klebsiella pneumoniae D 11750/08 after 48 hrs by microdilution broth method; conditions: D 11750/08, 48 h
Outline: (§1)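 Mueller-Hinton broth microdilution (modified M07-A07), pH 7.4 (±0.2). Compounds dissolved in DMSO, tested at final 500 to 0.49 µmol/L. Inoculum in sterile water matched to 0.5 McFarland. Incubated in the dark, humid atmosphere, 35 °C, read at 24 and 48 h visually and at 540 nm. MIC taken as ≥95% growth reduction (IC95) versus control.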

Pseudomonas aeruginosa [3] = assay: Antibacterial activity against Pseudomonas aeruginosa CCM 1961 after 24 hrs by microdilution broth method; conditions: CCM 1961, 24 h; outline: as §1
Candida tropicalis [4] = assay: Antifungal activity against Candida tropicalis 156 after 48 hrs by microdilution broth method; conditions: Candida tropicalis, 156, 48 h
Outline: (§2)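 CLSI M27-A3 broth microdilution in RPMI 1640 with glutamine, buffered to pH 7.0 with MOPS; DMSO diluent. Yeast inoculum 5 × 10^3 ± 0.2 CFU/mL. Moulds grown on Sabouraud agar 3–10 days before spore harvest, final inoculum 0.5-5 × 10^4 CFU/mL, checked in a Bürker chamber. Incubated dark, humid, 35 °C, read at 24 and 48 h visually and at 540 nm. MIC taken as ≥80% (yeasts) or ≥50% (filamentous) growth reduction versus control.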

Lichtheimia corymbifera [5] = assay: Antifungal activity against Absidia corymbifera 272 after 48 hrs by microdilution broth method; conditions: Lichtheimia corymbifera, 272, 48 h; outline: as §2
[6] = system: Staphylococcus epidermidis; assay: Antibacterial activity against Staphylococcus epidermidis H 6966/08 after 24 hrs by microdilution broth method; conditions: H 6966/08, 24 h; outline: as §1
Candida albicans [7] = assay: Antifungal activity against Candida albicans ATCC 44859 after 48 hrs by microdilution broth method; conditions: ATCC 44859, 48 h; outline: as §2
Escherichia coli [8] = assay: Antibacterial activity against Escherichia coli CCM4517 after 48 hrs by microdilution broth method; conditions: CCM4517, 48 h; outline: as §1
Aspergillus fumigatus [9] = assay: Antifungal activity against Aspergillus fumigatus 231 after 24 hrs by microdilution broth method; conditions: Aspergillus fumigatus, 231, 24 h; outline: as §2
Aspergillus fumigatus [10] = assay: Antifungal activity against Aspergillus fumigatus 231 after 48 hrs by microdilution broth method; conditions: Aspergillus fumigatus, 231, 48 h; outline: as §2
[11] = system: Mycobacterium tuberculosis; assay: Antimycobacterial activity against Mycobacterium tuberculosis H37Rv 331/88 after 14 days; conditions: H37Rv 331/88, 336 h
Candida tropicalis [12] = assay: Antifungal activity against Candida tropicalis 156 after 24 hrs by microdilution broth method; conditions: Candida tropicalis, 156, 24 h; outline: as §2
[13] = system: Mycobacterium tuberculosis; assay: Antimycobacterial activity against Mycobacterium tuberculosis H37Rv 331/88 after 21 days; conditions: H37Rv 331/88, 504 h
Nakaseomyces glabratus [14] = assay: Antifungal activity against Candida glabrata 20/I after 48 hrs by microdilution broth method; outline: as §2
Escherichia coli [15] = assay: Antibacterial activity against Escherichia coli CCM4517 after 24 hrs by microdilution broth method; conditions: CCM4517, 24 h; outline: as §1
Mycobacterium kansasii [16] = assay: Antimycobacterial activity against Mycobacterium kansasii 235/80 after 7 days; conditions: 235/80, 168 h
Outline: (§3)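 Šula's semisynthetic medium micromethod at 37 °C, read after 7, 14 and 21 days. The 1.0 McFarland suspension was diluted 10^-4. MIC determined. 6509/96 is a clinical isolate.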

Mycobacterium avium [17] = assay: Antimycobacterial activity against Mycobacterium avium 330/80 after 21 days; conditions: 330/80, 504 h
Trichosporon asahii [18] = assay: Antifungal activity against Trichosporon asahii 1188 after 24 hrs by microdilution broth method; conditions: Trichosporon asahii, 1188, 24 h; outline: as §2
[19] = system: Staphylococcus epidermidis; assay: Antibacterial activity against Staphylococcus epidermidis H 6966/08 after 48 hrs by microdilution broth method; conditions: H 6966/08, 48 h; outline: as §1
Mycobacterium kansasii [20] = assay: Antimycobacterial activity against Mycobacterium kansasii 235/80 after 14 days; conditions: 235/80, 336 h; outline: as §3
Staphylococcus aureus [21] = assay: Antibacterial activity against Staphylococcus aureus CCM 4516/08 after 48 hrs by microdilution broth method; conditions: CCM 4516/08, 48 h
Klebsiella pneumoniae [22] = assay: Antibacterial activity against ESBL-positive Klebsiella pneumoniae J 14368/08 after 24 hrs by microdilution broth method; conditions: J 14368/08, 24 h; outline: as §1
Klebsiella pneumoniae [23] = assay: Antibacterial activity against Klebsiella pneumoniae D 11750/08 after 24 hrs by microdilution broth method; conditions: D 11750/08, 24 h; outline: as §1
Mycobacterium avium [24] = assay: Antimycobacterial activity against Mycobacterium avium 330/80 after 14 days; conditions: 330/80, 336 h
Mycobacterium kansasii [25] = assay: Antimycobacterial activity against Mycobacterium kansasii 6509/96 after 7 days; conditions: 6509/96, 168 h; outline: as §3
Candida albicans [26] = assay: Antifungal activity against Candida albicans ATCC 44859 after 24 hrs by microdilution broth method; conditions: ATCC 44859, 24 h; outline: as §2
Staphylococcus aureus [27] = assay: Antibacterial activity against methicillin-resistant Staphylococcus aureus H 5996/08 after 24 hrs by microdilution broth method; conditions: H 5996/08, 24 h
Mycobacterium kansasii [28] = assay: Antimycobacterial activity against Mycobacterium kansasii 235/80 after 21 days; conditions: 235/80, 504 h; outline: as §3
[29] = system: Trichophyton mentagrophytes; assay: Antifungal activity against Trichophyton mentagrophytes 445 after 24 hrs by microdilution broth method; conditions: Trichophyton mentagrophytes, 445, 24 h
Enterococcus sp. [30] = assay: Antibacterial activity against Enterococcus sp. J 14365/08 after 24 hrs by microdilution broth method; conditions: J 14365/08, 24 h; outline: as §1
Staphylococcus aureus [31] = assay: Antibacterial activity against Staphylococcus aureus CCM 4516/08 after 24 hrs by microdilution broth method; conditions: CCM 4516/08, 24 h
Pichia kudriavzevii [32] = assay: Antifungal activity against Candida krusei E28 after 24 hrs by microdilution broth method; conditions: E28, 24 h; outline: as §2
Pichia kudriavzevii [33] = assay: Antifungal activity against Candida krusei E28 after 48 hrs by microdilution broth method; conditions: E28, 48 h; outline: as §2
Klebsiella pneumoniae [34] = assay: Antibacterial activity against ESBL-positive Klebsiella pneumoniae J 14368/08 after 48 hrs by microdilution broth method; conditions: J 14368/08, 48 h; outline: as §1
Staphylococcus aureus [35] = assay: Antibacterial activity against methicillin-resistant Staphylococcus aureus H 5996/08 after 48 hrs by microdilution broth method; conditions: H 5996/08, 48 h
Mycobacterium kansasii [36] = assay: Antimycobacterial activity against Mycobacterium kansasii 6509/96 after 14 days; conditions: 6509/96, 336 h; outline: as §3
Nakaseomyces glabratus [37] = assay: Antifungal activity against Candida glabrata 20/I after 24 hrs by microdilution broth method; outline: as §2
Pseudomonas aeruginosa [38] = assay: Antibacterial activity against Pseudomonas aeruginosa CCM 1961 after 48 hrs by microdilution broth method; conditions: CCM 1961, 48 h; outline: as §1
Mycobacterium kansasii [39] = assay: Antimycobacterial activity against Mycobacterium kansasii 6509/96 after 21 days; conditions: 6509/96, 504 h; outline: as §3
Trichosporon asahii [40] = assay: Antifungal activity against Trichosporon asahii 1188 after 48 hrs by microdilution broth method; conditions: Trichosporon asahii, 1188, 48 h; outline: as §2
Lichtheimia corymbifera [41] = assay: Antifungal activity against Absidia corymbifera 272 after 24 hrs by microdilution broth method; conditions: Lichtheimia corymbifera, 272, 24 h; outline: as §2
Enterococcus sp. [42] = assay: Antibacterial activity against Enterococcus sp. J 14365/08 after 48 hrs by microdilution broth method; conditions: J 14365/08, 48 h; outline: as §1

O=C(Nc1cccc(F)c1)c1ccc([N+](=O)[O-])cc1O was tested, and the MIC [1] was 500 µM (≈ 138 µg/mL), the MIC (Klebsiella pneumoniae [2]) was over 500 µM and the MIC (Pseudomonas aeruginosa [3]) was over 500 µM. The MIC (Candida tropicalis [4]) was 500 µM (≈ 138 µg/mL), the MIC (Lichtheimia corymbifera [5]) was 250 µM (≈ 69.1 µg/mL) and the MIC [6] was 15.6 µM (≈ 4.31 µg/mL). It also gave an MIC (Candida albicans [7]) of 500 µM (≈ 138 µg/mL), an MIC (Escherichia coli [8]) of 250 µM (≈ 69.1 µg/mL) and an MIC (Aspergillus fumigatus [9]) of 250 µM (≈ 69.1 µg/mL). It also gave an MIC (Aspergillus fumigatus [10]) of 250 µM (≈ 69.1 µg/mL), an MIC [11] of 16 µM (≈ 4.42 µg/mL) and an MIC (Candida tropicalis [12]) of 250 µM (≈ 69.1 µg/mL). The MIC [13] was 16 µM (≈ 4.42 µg/mL), the MIC (Nakaseomyces glabratus [14]) was over 500 µM and the MIC (Escherichia coli [15]) was 250 µM (≈ 69.1 µg/mL). It also gave an MIC (Mycobacterium kansasii [16]) of 16 µM (≈ 4.42 µg/mL), an MIC (Mycobacterium avium [17]) of 125 µM (≈ 34.5 µg/mL) and an MIC (Trichosporon asahii [18]) of 250 µM (≈ 69.1 µg/mL). It also gave an MIC [19] of 31.2 µM (≈ 8.63 µg/mL), an MIC (Mycobacterium kansasii [20]) of 16 µM (≈ 4.42 µg/mL) and an MIC (Staphylococcus aureus [21]) of 31.2 µM (≈ 8.63 µg/mL). The MIC (Klebsiella pneumoniae [22]) was 500 µM (≈ 138 µg/mL), the MIC (Klebsiella pneumoniae [23]) was 500 µM (≈ 138 µg/mL) and the MIC (Mycobacterium avium [24]) was 62.5 µM (≈ 17.3 µg/mL). For the same compound, the MIC (Mycobacterium kansasii [25]) was 16 µM (≈ 4.42 µg/mL), the MIC (Candida albicans [26]) was 250 µM (≈ 69.1 µg/mL) and the MIC (Staphylococcus aureus [27]) was 15.6 µM (≈ 4.31 µg/mL). The MIC (Mycobacterium kansasii [28]) was 32 µM (≈ 8.84 µg/mL), the MIC [29] was 500 µM (≈ 138 µg/mL) and the MIC (Enterococcus sp. [30]) was 500 µM (≈ 138 µg/mL). It also gave an MIC (Staphylococcus aureus [31]) of 15.6 µM (≈ 4.31 µg/mL), an MIC (Pichia kudriavzevii [32]) of 62.5 µM (≈ 17.3 µg/mL) and an MIC (Pichia kudriavzevii [33]) of 62.5 µM (≈ 17.3 µg/mL). The MIC (Klebsiella pneumoniae [34]) was 500 µM (≈ 138 µg/mL), the MIC (Staphylococcus aureus [35]) was 31.2 µM (≈ 8.63 µg/mL) and the MIC (Mycobacterium kansasii [36]) was 32 µM (≈ 8.84 µg/mL). For the same compound, the MIC (Nakaseomyces glabratus [37]) was over 500 µM, the MIC (Pseudomonas aeruginosa [38]) was over 500 µM and the MIC (Mycobacterium kansasii [39]) was 32 µM (≈ 8.84 µg/mL). It also gave an MIC (Trichosporon asahii [40]) of 250 µM (≈ 69.1 µg/mL), an MIC (Lichtheimia corymbifera [41]) of 250 µM (≈ 69.1 µg/mL) and an MIC (Enterococcus sp. [42]) of over 500 µM.
